Measurements published in ChEMBL document CHEMBL1145533, “Antimicrobial activities of ceragenins against clinical isolates of resistant Staphylococcus aureus” (2007).
In brackets after ≈: the same amount, converted by molar mass.

What was measured:
[1] = tested on: Staphylococcus aureus; assay: Antimicrobial activity against heterogeneous glycopeptide-intermediate Staphylococcus aureus by broth microdilution technique after 24 hrs; format: functional
How it was run: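 CLSI broth microdilution in Mueller-Hinton broth with Mg 12.5 mg/liter and Ca 25 mg/liter. […] MBC determined as well. hVISA isolates were identified by subpopulation analysis.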

[2] = tested on: Staphylococcus aureus; assay: Antimicrobial activity against glycopeptide-intermediate Staphylococcus aureus by broth microdilution technique after 24 hrs; format: functional
How it was run: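 CLSI broth microdilution MIC and MBC in duplicate. Mueller-Hinton broth supplemented with Mg 12.5 mg/liter and Ca 25 mg/liter (Ca 50 mg/liter for daptomycin). Inoculum 5 × 10⁵ CFU/ml, 24 h at 35°C, tested up to 32.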

[3] = tested on: Staphylococcus aureus; assay: Bactericidal killing activity against Staphylococcus aureus Mu3 at 4 times MIC; format: functional
How it was run: (§1)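 Time-kill in triplicate in Mueller-Hinton broth supplemented with Mg 12.5 mg/liter and Ca 25 mg/liter. Agent at 0.5×, 1×, 4× and 10× MIC. Starting inocula 5 × 10⁵ (about 6 log₁₀) or 1 × 10⁸ to 1 × 10⁹ CFU/ml. Samples at 0, 1, 4, 8 and 24 h, serially diluted in cold 0.9% NaCl or filtered to remove carryover. Counted by spiral plating on trypticase soy agar; detection limit 2 log₁₀ CFU/ml. Bactericidal = 99.9% kill.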

[4] = tested on: Staphylococcus aureus; assay: Bactericidal killing activity against Staphylococcus aureus Mu3 at 0.5 times MIC; format: functional; how it was run: as §1
[5] = tested on: Staphylococcus aureus; assay: Post antibiotic effect on vancomycin-resistant Staphylococcus aureus MI after 0.5 hrs; format: functional, organism-based
How it was run: (§2)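 Cultures exposed for 0.5 h at 1×, 2× and 4× MIC, then drug removed by washing, dilution, filtration or inactivation. PAE = T − C, where each is the time for counts to rise 1 log10 above the count right after drug removal, for treated (T) and untreated control (C) cultures.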

[6] = tested on: Staphylococcus aureus; assay: Bactericidal killing activity against Staphylococcus aureus Mu3 at 10 times MIC; format: functional
How it was run: (§3)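 Time-kill in Mueller-Hinton broth with Mg 12.5 mg/liter and Ca 25 mg/liter, run in triplicate. Drug at 0.5×, 1×, 4× and 10× MIC. Starting inocula ~6 log10 CFU/ml (5 × 10⁵ to 10⁶) or 8–9 log10 CFU/ml. Samples taken at 0, 1, 4, 8 and 24 h, diluted in cold 0.9% NaCl (filtered if carryover was possible), then spiral plated. Detection limit 2 log10 CFU/ml. Bactericidal = 99.9% kill.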

[7] = tested on: Staphylococcus aureus; assay: Bactericidal killing activity against 8 to 9 log10 CFU/ml Staphylococcus aureus Mu3 at MIC by time-kill curve analysis; format: functional; how it was run: as §3
[8] = tested on: Staphylococcus aureus; assay: Bactericidal killing activity against Staphylococcus aureus Mu3 at MIC; format: functional; how it was run: as §1
[9] = tested on: Staphylococcus aureus; assay: Post antibiotic effect on Staphylococcus aureus Mu3 after 0.5 hrs; format: functional, organism-based
How it was run: (§4)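 Exposure for 0.5 h at 1×, 2× and 4× MIC, then rapid drug removal by washing, dilution, filtration or inactivation. PAE = T − C: time for treated culture to rise 1 log₁₀ CFU/ml after removal, minus the same for an untreated control. Reported as average ± standard deviation.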

[10] = tested on: Staphylococcus aureus; assay: Bactericidal killing activity against Staphylococcus aureus Mu50 at 4 times MIC; format: functional; how it was run: as §3
[11] = tested on: Staphylococcus aureus; assay: Bactericidal killing activity against Staphylococcus aureus Mu50 at MIC; format: functional; how it was run: as §3
[12] = tested on: Staphylococcus aureus; assay: Antibacterial activity against Staphylococcus aureus Mu50 assessed as bacterial density after 8 hrs by time-kill curve analysis; format: functional; how it was run: as §3
[13] = tested on: Staphylococcus aureus; assay: Bactericidal killing activity of heterogenous vancomycin-intermediate Staphylococcus aureus at 10 times MIC by time kill curve analysis; format: functional; how it was run: as §1
[14] = tested on: Staphylococcus aureus; assay: Antibacterial activity against Staphylococcus aureus Mu3 assessed as bacterial density after 8 hrs by time-kill curve analysis; format: functional; how it was run: as §1
[15] = tested on: Staphylococcus aureus; assay: Post antibiotic effect on vancomycin-resistant Staphylococcus aureus PA after 0.5 hrs; format: functional, organism-based; how it was run: as §2
[16] = tested on: Staphylococcus aureus; assay: Bactericidal killing activity of vancomycin-intermediate Staphylococcus aureus by time kill curve analysis; format: functional, organism-based; how it was run: as §1
[17] = tested on: Staphylococcus aureus; assay: Bactericidal killing activity of vancomycin-intermediate Staphylococcus aureus at 10 times MIC by time kill curve analysis; format: functional; how it was run: as §1
[18] = tested on: Staphylococcus aureus; assay: Antibacterial activity against Staphylococcus aureus Mu3 assessed as bacterial density after 24 hrs by time-kill curve analysis; format: functional; how it was run: as §1
[19] = tested on: Staphylococcus aureus; assay: Bactericidal killing activity against 6 log10 CFU/ml Staphylococcus aureus Mu50 at 4 times MIC by time-kill curve analysis; format: functional; how it was run: as §1
[20] = tested on: Staphylococcus aureus; assay: Bactericidal killing activity of vancomycin-resistant Staphylococcus aureus by time kill curve analysis; format: functional, organism-based; how it was run: as §3
[21] = tested on: Staphylococcus aureus; assay: Post antibiotic effect on Staphylococcus aureus Mu50 after 0.5 hrs; format: functional, organism-based; how it was run: as §4
[22] = tested on: Staphylococcus aureus; assay: Bactericidal killing activity against 6 log10 CFU/ml Staphylococcus aureus Mu3 at MIC by time-kill curve analysis; format: functional; how it was run: as §1
[23] = tested on: Staphylococcus aureus; assay: Bactericidal killing activity of heterogenous vancomycin-intermediate Staphylococcus aureus by time kill curve analysis; format: functional, organism-based; how it was run: as §1
[24] = tested on: Staphylococcus aureus; assay: Antibacterial activity against Staphylococcus aureus Mu50 assessed as bacterial density after 24 hrs by time-kill curve analysis; format: functional; how it was run: as §3
[25] = tested on: Staphylococcus aureus; assay: Bactericidal killing activity against 8 to 9 log10 CFU/ml Staphylococcus aureus Mu50 at 4 times MIC by time-kill curve analysis; format: functional; how it was run: as §1

`CN[C@H](CC(C)C)C(=O)N[C@H]1C(=O)N[C@@H](CC(N)=O)C(=O)N[C@H]2C(=O)N[C@H]3C(=O)N[C@H](C(=O)N[C@H](C(=O)O)c4cc(O)cc(O)c4-c4cc3ccc4O)[C@H](O)c3ccc(c(Cl)c3)Oc3cc2cc(c3O[C@@H]2O[C@H](CO)[C@@H](O)[C@H](O)[C@H]2O[C@H]2C[C@](C)(N)[C@H](O)[C@H](C)O2)Oc2ccc(cc2Cl)[C@H]1O` [VANCOMYCIN] showed an MIC50 [1] of 4 µg/mL (≈ 2.76 µM), an MIC90 [1] of 8 µg/mL (≈ 5.52 µM) and an MBC50 [2] of 8 µg/mL (≈ 5.52 µM). For the same molecule, the MBC90 [2] was 8 µg/mL (≈ 5.52 µM).

With `CCCCCCCCCC(=O)N[C@@H](Cc1c[nH]c2ccccc12)C(=O)N[C@H](CC(N)=O)C(=O)N[C@@H](CC(=O)O)C(=O)N[C@@H]1C(=O)NCC(=O)N[C@@H](CCCN)C(=O)N[C@@H](CC(=O)O)C(=O)N[C@H](C)C(=O)N[C@@H](CC(=O)O)C(=O)NCC(=O)N[C@H](CO)C(=O)N[C@@H]([C@H](C)CC(=O)O)C(=O)N[C@@H](CC(=O)c2ccccc2N)C(=O)O[C@@H]1C` the MIC50 [1] was 0.5 µg/mL (≈ 0.309 µM), the MIC90 [1] was 1 µg/mL (≈ 0.617 µM) and the MBC50 [2] was 0.5 µg/mL (≈ 0.309 µM). The MBC90 [2] was 1 µg/mL (≈ 0.617 µM).

Work on `CCCCCCCCNCCC[C@@H](C)[C@H]1CC[C@H]2[C@@H]3[C@H](OCCCN)CC4C[C@H](OCCCN)CC[C@]4(C)[C@H]3C[C@H](OCCCN)[C@]12C.Cl.Cl.Cl.Cl` (stereo partly drawn) yielded an MIC50 [1] of 1 µg/mL, an MIC90 [1] of 1 µg/mL and a T99.9% [3] of 4 h. The T99.9% [4] was 24 h, the Post anitbiotic effect [5] was “Dose-dependent effect” and the T99.9% [6] was 1 h. The MBC50 [2] was 1 µg/mL, the MBC90 [2] was 1 µg/mL and the T99.9% [7] was “>=24 hr”. The T99.9% [8] was 8 h, the Post anitbiotic effect [9] was “Dose-dependent effect” and the T99.9% [10] was 4 h. For the same molecule, the T99.9% [11] was 8 h, the log10CFU/ml [12] was -3.4 and the T99.9% [13] was 1 h. For the same molecule, the log10CFU/ml [14] was -3.4, the Post anitbiotic effect [15] was “Dose-dependent effect” and the Activity [16] was “Dose-dependent effect”. The T99.9% [17] was 1 h, the log10CFU/ml [18] was -3.75 and the T99.9% [19] was 4 h. The Activity [20] was “Dose-dependent effect”, the Post anitbiotic effect [21] was “Dose-dependent effect” and the T99.9% [22] was 8 h. For the same molecule, the Activity [23] was “Dose-dependent effect”, the log10CFU/ml [24] was -3.75 and the T99.9% [25] was “>=24 hr”.

Work on `CC(=O)NC[C@H]1CN(c2ccc(N3CCOCC3)c(F)c2)C(=O)O1` [LINEZOLID] yielded an MIC50 [1] of 1 µg/mL (≈ 2.96 µM), an MIC90 [1] of 2 µg/mL (≈ 5.93 µM) and an MBC50 [2] of 8 µg/mL (≈ 23.7 µM). It also gave an MBC90 [2] of 64 µg/mL (≈ 190 µM).

`C[C@H](CCCO)[C@H]1CC[C@H]2[C@@H]3[C@H](OCCCN)CC4C[C@H](OCCCN)CC[C@]4(C)[C@H]3C[C@H](OCCCN)[C@]12C.Cl` (stereo partly drawn) showed an MIC50 [1] of 4 µg/mL, an MIC90 [1] of 8 µg/mL and an MBC50 [2] of 8 µg/mL. It also gave an MBC90 [2] of 8 µg/mL.
